High-throughput results as filed in PubChem.
The list is not random: actives were taken first. Their share in the collection is about 9.2%.
ERa coact pot: enhances coactivator binding to human estrogen receptor alpha. TR-FRET ERalpha-LBD/SRC-Cy5 coactivator binding, 2 h; 100 = basal binding, no effect. P03372. coactivator binding (% of control), % at 25.6 µM. 86,000 tested, 1.3% active. AID 639; in the data active = activity above about 200%;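 also: binding measured in presence of low estradiol as agonist stimulus; 0% = peptide alone without receptor and 100% = receptor with peptide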
Target sequence (P03372 whole entry, looked up, the tested form may be a part): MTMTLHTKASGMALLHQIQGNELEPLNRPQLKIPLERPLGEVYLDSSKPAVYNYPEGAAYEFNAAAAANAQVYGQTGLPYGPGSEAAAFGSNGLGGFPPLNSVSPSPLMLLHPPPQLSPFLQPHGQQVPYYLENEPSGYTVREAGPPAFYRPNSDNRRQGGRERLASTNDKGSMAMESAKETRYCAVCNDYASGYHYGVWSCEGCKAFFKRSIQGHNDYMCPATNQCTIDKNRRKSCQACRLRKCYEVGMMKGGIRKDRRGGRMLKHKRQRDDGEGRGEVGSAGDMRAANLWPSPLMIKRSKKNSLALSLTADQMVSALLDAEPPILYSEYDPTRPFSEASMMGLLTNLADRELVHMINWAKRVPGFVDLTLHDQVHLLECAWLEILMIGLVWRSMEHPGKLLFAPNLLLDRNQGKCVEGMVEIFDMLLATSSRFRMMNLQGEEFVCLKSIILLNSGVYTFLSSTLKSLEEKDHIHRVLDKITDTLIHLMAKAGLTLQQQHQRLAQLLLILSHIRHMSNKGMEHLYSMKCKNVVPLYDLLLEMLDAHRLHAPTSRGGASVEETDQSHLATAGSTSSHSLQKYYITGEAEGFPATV
ERa coact inh: ER-alpha (human) coactivator binding inhibition; inhibition, % at 25.6 µM; P03372; 86,000 tested, 1.7% active; AID 629; TR-FRET ER-alpha LBD / SRC-1 peptide, estradiol-bound; in the data active = inhibition above about 50%;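 also: 0% = receptor plus peptide control and 100% = peptide only without receptor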
Fibroblast inh: blocks proliferation of human lung fibroblasts | 85,000 tested, 1.1% active | LL 47 human lung fibroblast viability, ATP luminescence; active compounds read low | viability, % at 10 µM;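 active = viability at or below 50% in the single dose screen; inactive = viability above 50%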;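 also: compound exposure lasted 72 h before the ATP readout; 100% = median luminescence of untreated cell-only wells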
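Test system: LL 47 human lung fibroblasts / Quantity: 1,150 cells in each well / Medium: IMEM growth medium with 15% fetal bovine serum / Incubation: 72 h compound exposure at 37 °C after overnight plating / Detection: CellTiter-Glo luminescence measuring cellular ATP / Read-out: % viability versus median cells-only luminescence / Benchmarks: cell-only wells, no compound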
ERb coact inh: ER-beta (human) coactivator binding inhibition. 86,000 tested, 1.3% active. TR-FRET ER-beta LBD / SRC1-Cy5 peptide binding; receptor agonist-loaded with 1 µM estradiol. Q92731. inhibition, % at 25.6 µM;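 active = compounds whose percent inhibition of the receptor-coactivator binding signal exceeds about 50% in the single-dose screen, limit read from the data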;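 also: 0% = receptor plus peptide wells without compound and 100% = peptide-only wells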
H69AR growth 86K: growth inhibitors of human H69AR lung tumor cells; H69AR lung tumor viability, ATP luminescence, 72 h; active compounds read low; AID 598; 85,000 tested, 6% active; viability, % at 10 µM;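 active = viability at or below 40%; inactive = viability above 40%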;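 also: multidrug resistant small cell line overexpressing MRP-1 efflux transporter; 100% = mean luminescence of untreated control wells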
HUVEC inhibit: inhibitors of human endothelial cell proliferation; HUVEC proliferation, CellTiter-Glo luminescence, 72 h; active compounds read low; viability, % at 10 µM (by protocol); 86,000 tested, 1.1% active;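 active = viability at or below 30%; inactive = viability above 30%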;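 also: 100% = median luminescence of DMSO-only cell control wells on each plate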
* = called active by the depositor; [ ] = dose if it differs, or a comment.

For CCOC(=O)c1c(C)[nH]c(N=Nc2ccccc2C)c1C the results were ERa coact pot 103.1, ERa coact inh -8.9, Fibroblast inh 90.4, ERb coact inh 1.1, H69AR growth 86K 81.5 and HUVEC inhibit 82.0.
`Cc1nn(-c2ccccc2)c(C)c1NS(=O)(=O)c1ccccc1` gave ERa coact pot 85.0, ERa coact inh -11.5, Fibroblast inh 107.4, ERb coact inh -5.8, H69AR growth 86K 111.3 and HUVEC inhibit 103.1.
For Cc1cc2nncn2c(Cc2ccccc2)n1 the results were ERa coact pot 111.9, ERa coact inh 6.5, Fibroblast inh 101.0, ERb coact inh -1.7, H69AR growth 86K 85.5 and HUVEC inhibit 93.9.
CCCc1cc(=O)n2[nH]c(Cc3ccccc3)nc2n1 was read as ERa coact pot 105.5, ERa coact inh -28.8, Fibroblast inh 90.0, ERb coact inh -37.5, H69AR growth 86K 85.7 and HUVEC inhibit 96.9.
Screening COc1ccccc1NC(=O)c1cc2ccc(O)cc2o/c1=N\O returned ERa coact pot 88.5, ERa coact inh 38.1, Fibroblast inh 95.8, ERb coact inh 14.4, H69AR growth 86K 35.5* and HUVEC inhibit 80.7.
`O=C(NCc1nnc(SCC(=O)N2CCC(Cc3ccccc3)CC2)o1)c1ccccc1F` gave ERa coact pot 121.6, ERa coact inh -0.9, Fibroblast inh 90.5, ERb coact inh -6.0, H69AR growth 86K 94.2 and HUVEC inhibit 85.6.
For O=C(CN1C(=O)CCC1=O)Nc1ccc(Br)cc1 the results were ERa coact pot 95.1, ERa coact inh -4.8, Fibroblast inh 102.1, ERb coact inh -10.3, H69AR growth 86K 39.5* and HUVEC inhibit 88.1.
Screening COc1cccc(C2CC(c3ccccc3OC)n3ncnc3N2)c1 (configuration not stated) returned ERa coact pot 595.1*[fluorescence artefact?], ERa coact inh -1.2, Fibroblast inh 91.4, ERb coact inh -1.7, H69AR growth 86K 31.3* and HUVEC inhibit 91.5.
For O=C(CSc1nc2ccccc2s1)c1cc2ccccc2o1 the results were ERa coact pot 123.6, ERa coact inh 3.4, Fibroblast inh 98.4, ERb coact inh 0.4, H69AR growth 86K 92.3 and HUVEC inhibit 119.0.
`COc1ccc(CC(=O)Nc2ccc(-c3noc(COc4ccccc4C)n3)cc2)cc1` gave ERa coact pot 123.5, ERa coact inh 22.5, Fibroblast inh 101.9, ERb coact inh 11.2, H69AR growth 86K 84.1 and HUVEC inhibit 97.1.
`COc1ccc(C)cc1NC(=O)c1cc2cc3ccc(C)cc3nc2o1` gave ERa coact pot 209.4*, ERa coact inh 39.8, ERb coact inh -20.0, H69AR growth 86K 104.8 and HUVEC inhibit 111.8.
For Cc1cc(C)n(-c2nc(Nc3ccccc3)nc(-n3nc(C)cc3C)n2)n1 the results were ERa coact pot 248.2*, ERa coact inh 62.9*[fluorescence artefact?], Fibroblast inh 99.0, ERb coact inh 55.4*[fluorescence artefact?], H69AR growth 86K 96.7 and HUVEC inhibit 90.5.
Screening Cc1cc(C)nc(NC2=NCCN2C(=O)Nc2ccc(Cl)c(Cl)c2)n1 returned ERa coact pot 970.5*, ERa coact inh -53.8, Fibroblast inh 85.2, ERb coact inh 14.3, H69AR growth 86K 22.2* and HUVEC inhibit 64.9.
Screening CCOc1ccc2nc(NC(=O)CSc3nnnn3C3CCCCC3)sc2c1 returned ERa coact pot 120.9, ERa coact inh -7.6, Fibroblast inh 91.3, ERb coact inh 21.1, H69AR growth 86K 1.7* and HUVEC inhibit 79.5.
Screening CCc1ccc(NC(=O)CN(c2ccc3c(c2)OCO3)S(=O)(=O)c2c(C)noc2C)cc1 returned ERa coact pot 113.1, ERa coact inh -3.9, Fibroblast inh 94.3, ERb coact inh -1.4, H69AR growth 86K 98.4 and HUVEC inhibit 104.1.
For CCOC(=O)c1sc(NC(=O)c2ccc3ncsc3c2)nc1C the results were ERa coact pot 473.3*, ERa coact inh 22.9, Fibroblast inh 88.3, ERb coact inh 28.7, H69AR growth 86K 89.7 and HUVEC inhibit 87.1.
`Cc1cc(NS(=O)(=O)c2ccc(Nc3nc(-c4sc(N)nc4C)cs3)cc2)no1` gave ERa coact pot 55.2, ERa coact inh 22.0, Fibroblast inh 101.5, ERb coact inh 56.5*[fluorescence artefact?], H69AR growth 86K 87.5 and HUVEC inhibit 91.6.
For Cc1ccccc1-n1nc2c(c1NC(=O)c1cc3ccccc3oc1=O)CS(=O)C2 (configuration not stated) the results were ERa coact pot 120.4, ERa coact inh 10.3, Fibroblast inh 100.8, ERb coact inh -7.6, H69AR growth 86K 90.3 and HUVEC inhibit 92.2.
`CCOCCCNC(=O)c1cc2c(=O)n3cccc(C)c3nc2n1C` gave ERa coact pot 129.7, ERa coact inh -3.0, Fibroblast inh 55.3, ERb coact inh -3.5, H69AR growth 86K 33.6* and HUVEC inhibit 51.3.
O=c1[nH]c2cccnc2n1Cc1ccccc1 was read as ERa coact pot 101.9, ERa coact inh -0.8, Fibroblast inh 100.6, ERb coact inh 0.7, H69AR growth 86K 102.2 and HUVEC inhibit 105.5.
CCC(C(=O)NCc1ccco1)N(C(=O)CNS(=O)(=O)c1ccccc1)c1ccc(OC)cc1 (configuration not stated) was read as ERa coact pot 105.4, ERa coact inh -3.7, Fibroblast inh 96.2, ERb coact inh -7.2, H69AR growth 86K 105.3 and HUVEC inhibit 98.5.
`CCCC1=Nc2cc(C(=O)NCCCOCC)ccc2Sc2ccccc21` gave ERa coact pot 75.3, ERa coact inh -0.1, Fibroblast inh 57.8, ERb coact inh 5.2, H69AR growth 86K 33.0* and HUVEC inhibit 38.1.
`Cc1c(NC(=O)c2n[nH]c(=O)c3ccccc23)c(=O)n(-c2ccccc2)n1C` gave ERa coact pot 110.0, ERa coact inh -1.5, Fibroblast inh 100.9, ERb coact inh 2.3, H69AR growth 86K 102.8 and HUVEC inhibit 98.0.
For CC1=C(C#N)c2nc(N)c(C#N)c(C)c2/C1=C\c1ccccc1 the results were ERa coact pot 116.3, ERa coact inh -2.7, Fibroblast inh 8.1*, ERb coact inh -6.5, H69AR growth 86K 1.6* and HUVEC inhibit 13.2*.
Screening CCOC(=O)c1cccc(N2C(=O)c3ccccc3S2(=O)=O)c1 returned ERa coact pot 107.8, ERa coact inh -2.5, Fibroblast inh 97.6, ERb coact inh -5.5, H69AR growth 86K 86.4 and HUVEC inhibit 95.4.
